Experimental data: ChEMBL document CHEMBL1145397, “Structure-activity relationships of a series of analogs of the endozepine octadecaneuropeptide (ODN(11)(-)(18)) on neurosteroid biosynthesis by hypothalamic explants” (2007)
The source made the active and inactive calls. The rule behind the calls is not given here.

Assays:
[1] = tested on: Hypothalamus; experiment: Effect on neurosteroid biosynthesis assessed as conversion of [3H]pregnenolone to 17-Hydroxypregnenolone in frog hyphalamic explats at 1 uM after 2 hrs relative to control; format: functional, Pelophylax lessonae
How it was run: (§1)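 Frog hypothalamic explants, preincubated 15 min in HEPES/bicarbonate Ringer's (glucose, BSA, 95% O2/5% CO2, pH 7.4), then incubated 2 h at 24 °C with 10^-6 M [3H]pregnenolone in 4% propylene glycol, with or without peptide. Reaction stopped with trichloroacetic acid; steroids extracted in dichloromethane and resolved by RP-HPLC radioactivity profiles. Values are % of steroid formed without peptide, mean ± SEM of independent experiments.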

[2] = tested on: Hypothalamus; experiment: Effect on neurosteroid biosynthesis assessed as conversion of [3H]pregnenolone to progesterone in frog hyphalamic explats at 1 uM after 2 hrs relative control; format: functional, Pelophylax lessonae; how it was run: as §1
[3] = tested on: Hypothalamus; experiment: Effect on neurosteroid biosynthesis assessed as conversion of [3H]pregnenolone to 17-Hydroxypregnenolone in frog hyphalamic explats at 10 uM after 2 hrs relative to control; format: functional, Pelophylax lessonae; how it was run: as §1
[4] = tested on: Hypothalamus; experiment: Effect on neurosteroid biosynthesis assessed as conversion of [3H]pregnenolone to progesterone in frog hyphalamic explats at 10 uM after 2 hrs relative control; format: functional, Pelophylax lessonae; how it was run: as §1
[5] = tested on: Hypothalamus; experiment: Effect on neurosteroid biosynthesis in frog hyphalamic explats at 1 uM after 2 hrs in presence of CBR antagonist flumazenil; format: functional, tissue-based; conditions: Pelophylax lessonae; how it was run: as §1

Molecule | Activity [1] | Activity [2] | Activity [3] | Activity [4] | Activity [5]
CC(C)C[C@@H]1NC(=O)CNC(=O)[C@@H]2CCCN2C(=O)[C@H](CCCNC(=N)N)NC(=O)[C@H](CCCCN)NC(=O)[C@H](CC(C)C)NC(=O)[C@H](CC(=O)O)NC(=O)[C@H](CC(C)C)NC1=O | 246.9% | 271.9% | – | – | –
CC(C)C[C@@H]1NC(=O)CNC(=O)[C@@H]2CCCN2C(=O)[C@H](CCCNC(=N)N)NC(=O)[C@H](CCCCN)NC(=O)[C@H](CC(C)C)NC(=O)[C@H](CC(=O)O)NC(=O)[C@@H](CC(C)C)NC1=O | – | – | 99.9% | 99.7% | –
CC(C)C[C@@H]1NC(=O)CNC(=O)[C@H]2CCCN2C(=O)[C@H](CCCNC(=N)N)NC(=O)[C@H](CCCCN)NC(=O)[C@H](CC(C)C)NC(=O)[C@H](CC(=O)O)NC(=O)[C@@H](CC(C)C)NC1=O | – | – | – | – | inactive
H-APGLLDLK-OH [APGLLDLK] | 402.7% | 276.5% | – | – | –
H-GLLDL-OH | 98.9% | 116.5% | – | – | –
H-GLLDLK-OH | 366.6% | 266.6% | – | – | –
H-LLDLK-OH | 103.6% | 103.8% | – | – | –
H-PGLLD-OH | 101.3% | 101.4% | – | – | –
H-PGLLDL-OH | 117.5% | 137% | – | – | –
H-PGLLDLK-OH [PGLLDLK] | 400.2% | 282.1% | – | – | –
H-QATVGDVNTDRPGLLDLK-OH [QATVGDVNTDRPGLLDLK] | 465.3% | 382.7% | – | – | –
H-RAGLLDLK-OH | 405% | 265.2% | – | – | –
H-RPALLDLK-OH | 126% | 99% | – | – | –
H-RPGALDLK-OH | 97.1% | 104.7% | – | – | –
H-RPGLADLK-OH | 92.8% | 108.5% | – | – | –
H-RPGLL-OH | 97.1% | 99.6% | – | – | –
H-RPGLLALK-OH | 103.6% | 100.4% | – | – | –
H-RPGLLD-OH | 98.2% | 98.6% | – | – | –
H-RPGLLDAK-OH | 99.5% | 103.2% | – | – | –
H-RPGLLDL-OH | 131.5% | 136.6% | – | – | –
H-RPGLLDLA-OH | 126% | 137% | – | – | –
H-RPGLLDLK-OH | 410.5% | 281.7% | – | – | inactive
